According to ChEMBL document CHEMBL1135742, “Modification of the structure of a metallopeptide: synthesis and biological evaluation of (111)In-labeled DOTA-conjugated rhenium-cyclized alpha-MSH analogues” (J Med Chem, 2002):

Assays:
Format in all cases: functional, organism-based
Mus musculus [1] = organism: Mus musculus; test: Radioactivity uptake in the muscle was expressed as a percentage of the injected radioactive dose per gram of tissue (% ID/g) in B16/F1 Murine Melanoma-Bearing C57 Mice at 4 h
In short: (§1)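 C57 BL/6 female mice (7–8 weeks) carried B16/F1 tumours from 1×10^6 cells given s.c. in the right flank; tumours were ~500 mg at 9–10 days. Each mouse received […] of HPLC-purified, neutralized 111In-DOTA peptide via the tail vein. Mice were killed at 0.5, 2, 4 or 24 h pi. Tissues were weighed and γ-counted, expressed as % ID/g; ratios were tumor/tissue % ID/g.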

Mus musculus [2] = organism: Mus musculus; test: Radioactivity uptake in the spleen was expressed as a percentage of the injected radioactive dose per gram of tissue (% ID/g) in B16/F1 Murine Melanoma-Bearing C57 Mice at 0.5 h; in short: as §1
Mus musculus [3] = organism: Mus musculus; test: Radioactivity uptake in the spleen was expressed as a percentage of the injected radioactive dose per gram of tissue (% ID/g) in B16/F1 Murine Melanoma-Bearing C57 Mice at 4 h; in short: as §1
Mus musculus [4] = organism: Mus musculus; test: Radioactivity uptake in the tumor was expressed as a percentage of the injected radioactive dose per gram of tissue (% ID/g) in B16/F1 Murine Melanoma-Bearing C57 Mice at 0.5 h; in short: as §1
Mus musculus [5] = organism: Mus musculus; test: Radioactivity uptake in the tumor was expressed as a percentage of the injected radioactive dose per gram of tissue (% ID/g) in B16/F1 Murine Melanoma-Bearing C57 Mice at 24 h; in short: as §1
Mus musculus [6] = organism: Mus musculus; test: Radioactivity uptake in the tumor was expressed as a percentage of the injected radioactive dose per gram of tissue (% ID/g) in B16/F1 Murine Melanoma-Bearing C57 Mice at 4 h; in short: as §1
Mus musculus [7] = organism: Mus musculus; test: Radioactivity uptake in the muscle was expressed as a percentage of the injected radioactive dose per gram of tissue (% ID/g) in B16/F1 Murine Melanoma-Bearing C57 Mice at 2 h; in short: as §1
Mus musculus [8] = organism: Mus musculus; test: Radioactivity uptake in the muscle was expressed as a percentage of the injected radioactive dose per gram of tissue (% ID/g) in B16/F1 Murine Melanoma-Bearing C57 Mice at 24 h; in short: as §1
Mus musculus [9] = organism: Mus musculus; test: Radioactivity uptake in the kidneys was expressed as a percentage of the injected radioactive dose per gram of tissue (% ID/g) in B16/F1 Murine Melanoma-Bearing C57 Mice at 4 h; details: Kidney; in short: as §1
Mus musculus [10] = organism: Mus musculus; test: Radioactivity uptake in the liver was expressed as a percentage of the injected radioactive dose per gram of tissue (% ID/g) in B16/F1 Murine Melanoma-Bearing C57 Mice at 0.5 h; in short: as §1
Mus musculus [11] = organism: Mus musculus; test: Radioactivity uptake in the liver was expressed as a percentage of the injected radioactive dose per gram of tissue (% ID/g) in B16/F1 Murine Melanoma-Bearing C57 Mice at 2 h; in short: as §1
Mus musculus [12] = organism: Mus musculus; test: Radioactivity uptake in the liver was expressed as a percentage of the injected radioactive dose per gram of tissue (% ID/g) in B16/F1 Murine Melanoma-Bearing C57 Mice at 4 h; in short: as §1
Mus musculus [13] = organism: Mus musculus; test: Radioactivity uptake in the lungs was expressed as a percentage of the injected radioactive dose per gram of tissue (% ID/g) in B16/F1 Murine Melanoma-Bearing C57 Mice at 4 h; details: Lung; in short: as §1
Mus musculus [14] = organism: Mus musculus; test: Uptake Ratio of Tumor/blood (each in % ID/g) in B16/F1 Murine Melanoma-Bearing C57 Mice at 0.5 h; in short: as §1
Mus musculus [15] = organism: Mus musculus; test: Uptake Ratio of Tumor/blood (each in % ID/g) in B16/F1 Murine Melanoma-Bearing C57 Mice at 24 h; in short: as §1
Mus musculus [16] = organism: Mus musculus; test: Uptake Ratio of Tumor/blood (each in % ID/g) in B16/F1 Murine Melanoma-Bearing C57 Mice at 4 h; in short: as §1
Mus musculus [17] = organism: Mus musculus; test: Uptake Ratio of Tumor/kidneys (each in % ID/g) in B16/F1 Murine Melanoma-Bearing C57 Mice at 2 h; details: Kidney; in short: as §1
Mus musculus [18] = organism: Mus musculus; test: Uptake Ratio of Tumor/liver (each in % ID/g) in B16/F1 Murine Melanoma-Bearing C57 Mice at 24 h; in short: as §1
Mus musculus [19] = organism: Mus musculus; test: Uptake Ratio of Tumor/lungs (each in % ID/g) in B16/F1 Murine Melanoma-Bearing C57 Mice at 2 h
In short: (§2)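 Female C57 BL/6 mice, 7–8 weeks old, carried subcutaneous right-flank B16/F1 tumors from 1×10^6 cells and were used 9–10 days later at ~500 mg tumor weight. Each received […] of HPLC-purified, pH-neutralized ¹¹¹In-DOTA peptide by tail vein. Tumor and organs were excised at the stated time, weighed and γ-counted. Each tissue was taken as % ID/g, and tumor/normal-tissue ratios were formed from these values.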

Mus musculus [20] = organism: Mus musculus; test: Uptake Ratio of Tumor/lungs (each in % ID/g) in B16/F1 Murine Melanoma-Bearing C57 Mice at 24 h; in short: as §2
Mus musculus [21] = organism: Mus musculus; test: Uptake Ratio of Tumor/lungs (each in % ID/g) in B16/F1 Murine Melanoma-Bearing C57 Mice at 4 h; in short: as §2
Mus musculus [22] = organism: Mus musculus; test: Uptake Ratio of Tumor/muscle (each in % ID/g) in B16/F1 Murine Melanoma-Bearing C57 Mice at 24 h; details: Muscle tissue; in short: as §2
Mus musculus [23] = organism: Mus musculus; test: Uptake Ratio of Tumor/kidneys (each in % ID/g) in B16/F1 Murine Melanoma-Bearing C57 Mice at 24 h; details: Kidney; in short: as §1
Mus musculus [24] = organism: Mus musculus; test: Uptake Ratio of Tumor/liver (each in % ID/g) in B16/F1 Murine Melanoma-Bearing C57 Mice at 2 h; in short: as §1
Mus musculus [25] = organism: Mus musculus; test: Uptake of [111In]-labeled compound in blood at 2 hr pi in the absence of […]
In short: (§3)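 C57 BL/6 female mice, 7–8 weeks old, inoculated s.c. in right flank with 1×10^6 B16/F1 melanoma cells. Used 9–10 days later at tumor weight ~500 mg. […] HPLC-purified 111In-DOTA peptide (neutral pH) given via tail vein, with or without […]. Killed 2 h pi. Tissues weighed and gamma-counted. Uptake expressed as % ID/g.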

Mus musculus [26] = organism: Mus musculus; test: Uptake of [111In]-labeled compound in blood at 2 hr pi in the presence of […]; in short: as §3
Mus musculus [27] = organism: Mus musculus; test: Uptake of [111In]-labeled compound in heart at 2 hr pi in the absence of […]; in short: as §3
Mus musculus [28] = organism: Mus musculus; test: Uptake of [111In]-labeled compound in liver at 2 h pi in the absence of […]; in short: as §3
Mus musculus [29] = organism: Mus musculus; test: Uptake of [111In]-labeled compound in lung at 2 hr pi in the absence of […]; in short: as §3
Mus musculus [30] = organism: Mus musculus; test: Uptake of [111In]-labeled compound in pancreas at 2 hr pi in the absence of 10 mg NDP; in short: as §3
Mus musculus [31] = organism: Mus musculus; test: Uptake of [111In]-labeled compound in pancreas at 2 hr pi in the presence of 10 mg NDP; in short: as §3
Mus musculus [32] = organism: Mus musculus; test: Uptake of [111In]-labeled compound in spleen at 2 hr pi in the absence of 10 mg NDP; in short: as §3
Mus musculus [33] = organism: Mus musculus; test: Uptake of [111In]-labeled compound in spleen at 2 hr pi in the presence of 10 mg NDP; in short: as §3
Mus musculus [34] = organism: Mus musculus; test: Uptake of [111In]-labeled compound in tumor at 2 hr pi in the absence of […]; in short: as §3

| Substance | ID/g (Mus musculus [1]) [%] | ID/g (Mus musculus [2]) [%] | ID/g (Mus musculus [3]) [%] | ID/g (Mus musculus [4]) [%] | ID/g (Mus musculus [5]) [%] | ID/g (Mus musculus [6]) [%] | ID/g (Mus musculus [7]) [%] | ID/g (Mus musculus [8]) [%] | ID/g (Mus musculus [9]) [%] | ID/g (Mus musculus [10]) [%] | ID/g (Mus musculus [11]) [%] | ID/g (Mus musculus [12]) [%] | ID/g (Mus musculus [13]) [%] | Uptake ratio (Mus musculus [14]) | Uptake ratio (Mus musculus [15]) | Uptake ratio (Mus musculus [16]) | Uptake ratio (Mus musculus [17]) | Uptake ratio (Mus musculus [18]) | Uptake ratio (Mus musculus [19]) | Uptake ratio (Mus musculus [20]) | other results |
| --- | --- | --- | --- | --- | --- | --- | --- | --- | --- | --- | --- | --- | --- | --- | --- | --- | --- | --- | --- | --- | --- |
| Ac-Lys(DOTA)-ReCCEHdFRWCKPV-NH2 | 0.017 | 0.51 | 0.19 | 7.15 | 3.54 | 6.01 | 0.02 | 0.11 | 19 | 0.66 | 0.24 | 0.29 | 0.18 | 3.8 | 67.2 | 88.7 | 0.46 | 12.7 | 48.6 | 22.9 | Uptake ratio (Mus musculus [21]): 48.4; Uptake ratio (Mus musculus [22]): 13.3; Uptake ratio (Mus musculus [23]): 0.27; Uptake ratio (Mus musculus [24]): 33.3 |
| DOTA-ReCCEHdFRWCKPV-NH2 | 0.093 | 0.59 | 0.22 | 10.4 | 4.86 | 9.46 | 0.047 | 0.031 | 9.27 | 0.59 | 0.23 | 0.2 | 0.11 | 6.9 | 601 | 490 | 1.3 | 32.7 | 69.4 | 169 | Uptake ratio (Mus musculus [21]): 100; Uptake ratio (Mus musculus [22]): 173; Uptake ratio (Mus musculus [23]): 0.88; Uptake ratio (Mus musculus [24]): 49.9 |
| DOTA-ReCCEHdFRWCKPV-OH | 0.035 | 0.4 | 0.15 | 10.4 | 3.14 | 9.27 | 0.054 | 0.14 | 8.7 | 0.45 | 0.15 | 0.14 | 0.1 | 6.9 | 22.4 | 200 | 1.1 | 18.5 | 52.8 | 85.1 | Uptake ratio (Mus musculus [21]): 92; Uptake ratio (Mus musculus [22]): 26.8; Uptake ratio (Mus musculus [23]): 0.43; Uptake ratio (Mus musculus [24]): 63 |
| DOTA-ReCCEHdFRWCKPVD-OH | 0.047 | 0.29 | 0.16 | 8.96 | 2.48 | 7.32 | 0.13 | 0.082 | 8.13 | 0.43 | 0.16 | 0.16 | 0.097 | 6.8 | 65.5 | 199 | 1.1 | 12.9 | 56.6 | 105 | Uptake ratio (Mus musculus [21]): 104; Uptake ratio (Mus musculus [22]): 27.3; Uptake ratio (Mus musculus [23]): 0.4; Uptake ratio (Mus musculus [24]): 51.3 |
| DOTA-ReCCEHdFRWCRPV-NH2 | 0.086 | 0.78 | 0.27 | 16.6 | 8.19 | 17.4 | 0.03 | 0.14 | 7.37 | 0.66 | 0.38 | 0.3 | 0.13 | 9.7 | 95 | 254 | 2 | 25.6 | 65.4 | 43.7 | ID/g (Mus musculus [25]): 0.21%; ID/g (Mus musculus [26]): 0.27%; ID/g (Mus musculus [27]): 0.07%; ID/g (Mus musculus [28]): 0.38%; ID/g (Mus musculus [29]): 0.3%; ID/g (Mus musculus [30]): 0.08%; ID/g (Mus musculus [31]): 0.11%; ID/g (Mus musculus [32]): 0.27%; ID/g (Mus musculus [33]): 0.47%; ID/g (Mus musculus [34]): 17.3%; Uptake ratio (Mus musculus [21]): 122; Uptake ratio (Mus musculus [22]): 42.2; Uptake ratio (Mus musculus [23]): 1.5; Uptake ratio (Mus musculus [24]): 45.7 |
